The record followed here is ChEMBL document CHEMBL2169850, “3,6-bis(3-alkylguanidino)acridines as DNA-intercalating antitumor agents” (Eur J Med Chem, 2012).

Data set [1] concerns HL-60. The data set is described as follows: Cell cycle arrest in human HL60 cells assessed as accumulation at S phase at 15 uM incubated for 24 hrs by flow cytometry (reference value: 44.41 +/- 0.77%). Format: functional. On the technique in general: Flow cytometry measures light scatter and fluorescence of single cells or particles in a stream.
Data set [2] concerns HL-60. Briefly: Cell cycle arrest in human HL60 cells assessed as accumulation at G1 phase at 25 uM incubated for 72 hrs by flow cytometry (reference value: 47.02 +/- 6.19%). The class given is functional.
Data set [3] deals with T1, DNA topoisomerase 1 (Homo sapiens) (UniProt P11387).
T1 sequence (whole entry): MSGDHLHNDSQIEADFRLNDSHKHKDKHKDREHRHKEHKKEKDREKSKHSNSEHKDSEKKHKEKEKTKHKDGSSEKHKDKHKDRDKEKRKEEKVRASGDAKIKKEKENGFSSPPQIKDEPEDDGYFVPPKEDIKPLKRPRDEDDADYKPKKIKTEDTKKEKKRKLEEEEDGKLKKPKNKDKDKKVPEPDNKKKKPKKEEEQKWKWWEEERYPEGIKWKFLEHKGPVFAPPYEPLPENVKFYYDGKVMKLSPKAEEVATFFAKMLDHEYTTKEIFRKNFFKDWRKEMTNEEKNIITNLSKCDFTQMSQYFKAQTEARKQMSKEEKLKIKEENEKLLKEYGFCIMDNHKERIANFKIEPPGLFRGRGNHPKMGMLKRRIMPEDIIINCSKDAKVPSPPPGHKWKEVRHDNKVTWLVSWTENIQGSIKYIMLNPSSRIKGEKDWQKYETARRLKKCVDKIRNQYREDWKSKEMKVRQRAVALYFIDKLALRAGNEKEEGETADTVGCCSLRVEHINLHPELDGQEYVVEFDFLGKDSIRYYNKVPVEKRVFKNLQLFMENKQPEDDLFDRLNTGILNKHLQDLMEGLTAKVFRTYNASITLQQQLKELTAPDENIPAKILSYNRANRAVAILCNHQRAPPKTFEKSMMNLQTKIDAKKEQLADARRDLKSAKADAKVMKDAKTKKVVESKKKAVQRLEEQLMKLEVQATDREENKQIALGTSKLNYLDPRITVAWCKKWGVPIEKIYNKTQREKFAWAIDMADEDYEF
The data set is described as follows: Inhibition of human topoisomerase 1 assessed as reduction in pBR322 DNA relaxation of relaxation at 60 uM by DNA unwinding assay.

Data set [4] deals with Nucleic Acid. Briefly: Binding affinity to calf thymus DNA increase in DNA viscosity at 12 to 60 uM by viscosimetric titration assay. The class given is nucleic-acid assay. Conditions: Bos taurus. In short, it runs like this: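 Relative viscosity of ctDNA (3.11 × 10^-8 M) with compound at 12–60 × 10^-6 M was measured by automated microviscometry in a 1.6 mm capillary at 25 °C, in 10 mM Tris, pH 7.4. Solution density was also measured.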

Data set [5] has as its system HL-60. The data set is described as follows: Induction of apoptosis in human HL60 cells at 5 to 25 uM incubated for 24 hrs by AnnexinV/propidium iodide staining method. The class given is functional, cell-based. A digest of the protocol:
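HL-60 cells (1.5 × 10^5) were treated at 5–25 µM for 24, 48 or 72 h and harvested. They were stained with Annexin V-FITC for 10 min in HEPES/CaCl2/NaCl binding buffer, washed, briefly stained with PI (1 mg/mL) and analysed by flow cytometry for apoptosis and necrosis. Mean ± SD, n ≥ 3.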

Data set [6] has as its system HL-60. Briefly: Drug uptake in human HL60 cells with necrotic morphology at 50 uM incubated for 18 hrs by fluorescence microscopy. Format: ADME, cell-based. Conditions: hl-60, 18 h. In short, it runs like this: (§1)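 HL-60 cells were treated with 50 µM compound for 18 h, washed with PBS, resuspended in HBSS and mounted as native slides. Cells were imaged by inverted fluorescence microscopy at 40×, with excitation 360/40 and emission 470/40. The fluorescence channel was merged with brightfield images.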

Data set [7] deals with HL-60. The data set is described as follows: Cell cycle arrest in human HL60 cells assessed as accumulation at G2/M phase at 5 uM incubated for 24 hrs by flow cytometry (reference value: 19.62 +/- 0.96%). Format: functional.
The test system of data set [8] is HL-60. The data set is described as follows: Cell cycle arrest in human HL60 cells assessed as accumulation at S phase at 15 uM incubated for 48 hrs by flow cytometry (reference value: 45.29 +/- 1.23%). The class given is functional.
Data set [9] has as its system HL-60. Briefly: Induction of mitochondrial membrane dissipation in human HL60 cells at 5 to 25 uM incubated for 24 to 72 hrs by FACS assay. Format: functional. A digest of the protocol: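 HL-60 cells (5 × 10^5) were treated 24, 48 or 72 h, washed in HBSS and loaded with TMRE for 20 min at 37 °C in the dark. TMRE fluorescence in FL2 was read by flow cytometry, with 1 × 10^4 gated cells per sample. Result is the percentage of cells with decreased fluorescence (dissipated MMP). Mean ± SD, n ≥ 3.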

Data set [10] deals with HL-60. Briefly: Induction of necrosis in human HL60 cells at 5 to 25 uM incubated for 24 hrs by AnnexinV/propidium iodide staining method. Format: functional, cell-based. In short, it runs like this:
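HL-60 cells (1.5 × 10^5) were exposed to compound, then stained 10 min with Annexin V-FITC in HEPES/CaCl2/NaCl binding buffer. Cells were washed, briefly stained with propidium iodide and analysed by flow cytometry for apoptotic and necrotic fractions. Mean ± SD of at least three independent experiments.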

Data set [11] relates to HL-60. The data set is described as follows: Cell cycle arrest in human HL60 cells assessed as accumulation at S phase at 25 uM incubated for 24 hrs by flow cytometry (reference value: 44.41 +/- 0.77%). Format: functional.
Data set [12] deals with HL-60. Briefly: Drug uptake in human HL60 cells with normal morphology at 50 uM incubated for 18 hrs by fluorescence microscopy. The class given is ADME, cell-based. The conditions noted are these: hl-60, 18 h. A digest of the protocol: as §1
In data set [13] the test system is Nucleic Acid. The data set is described as follows: Binding affinity to calf thymus DNA at 9.6 uM by spectrofluorimetric titration assay. The class given is nucleic-acid assay. Conditions: Bos taurus. In short, it runs like this: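 Fluorescence titration at 25 °C in 0.01 M Tris, pH 7.4. Compound (9.58 × 10^-6 M) was titrated with ctDNA from 0 to 2.57 × 10^-4 M bp, excited at 384 nm, and emission recorded from 400 to 600 nm. K and n were obtained from McGhee–von Hippel fits of Scatchard data.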

Each structure is given as a SMILES string. Calls of active or inactive are those of the source. The calls are words filed in the database; no cut-off is given here.

`CCNC(=N)Nc1ccc2cc3ccc(NC(=N)NCC)cc3nc2c1.Cl.Cl.O`: the outcome in data set [1], in data set [2], in data set [5], in [7], in data set [8] and in [9] was inactive. For the same compound, the result in [10] and in data set [11] was inactive. The “Topoisomerase 1 inhibition (active/inactive)” value in data set [3] is “Active”. The result in [4] was Active. Besides, in data set [6], the Drug uptake result is given as “Active”.

As to `CCCCCCNC(=N)Nc1ccc2cc3ccc(NC(=N)NCCCCCC)cc3nc2c1.Cl.Cl.O`, the Activity in [1] was 46.58%; in [2], 73.59%; in [7] it was 16.37%; in data set [8], 27.52%; in data set [9], 70%; in data set [11], 38.11%. Besides, the “Topoisomerase 1 inhibition (active/inactive)” value in [3] is “Active”. Moreover, the Drug uptake result in data set [12] and in data set [6] was “Active” throughout. Moreover, the result in data set [4] and in data set [13] was Active.
